Assay results reported in ChEMBL document CHEMBL1914406, “Inhibitory effect of novel 5-O-acyl juglones on mammalian DNA polymerase activity, cancer cell growth and inflammatory response” (Bioorg Med Chem, 2011).
Calls of active or inactive are those of the source. The calls are words filed in the database; no cut-off is given here.

Key:
[1] = target: Human immunodeficiency virus type 1 reverse transcriptase (Human immunodeficiency virus 1, UniProt Q72547); experiment: Inhibition of HIV-1 reverse transcriptase using poly(rA)/oligo(dT)18(A/T = 2/1) and dTTP as the DNA template-primer and nucleotide substrate after 60 mins
Procedure, shortened: (§1)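 Compound in DMSO, sonicated 30 s. Premixed 0 °C, 10 min with enzyme (0.05 units) in 50 mM Tris-HCl pH 7.5, 1 mM DTT, 50% glycerol, 0.1 mM EDTA, then added to standard reaction mixture. Template-primers: poly(dA)/oligo(dT)18 (2/1) for pols, oligo(dT)18 for TdT, poly(rA)/oligo(dT)18 for HIV-1 RT, with [3H]dTTP. 60 min at 37 °C (Taq 74 °C). Activity relative to no-inhibitor control; mean ± SE of three experiments.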

HCT-116 = experiment: Cytotoxicity against human HCT116 cells by WST-1 assay; format: functional, cell-based
Procedure, shortened: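 HCT116 colon carcinoma cells (ATCC) grown in McCoy's 5A with 10% FBS, penicillin and streptomycin, 37 °C, 5% CO2. Plated at 1 × 10⁴ cells/well together with compound, which was diluted from a 10 mM DMSO stock into medium (final 0.5% DMSO). Incubated 24 h. Viability read by WST-1, expressed relative to untreated cells.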

RAW264.7 [2] = experiment: Cytotoxicity against mouse RAW264.7 cells at 5 uM; format: cell-based; settings: raw264.7, 5 µM
[3] = Cytotoxicity against mouse RAW264.7 cells; format: cell-based; settings: read-out: LD50 (the source's name)
[4] = target: T1, DNA polymerase lambda (Homo sapiens) (UniProt Q9UGP5); experiment: Inhibition of recombinant His-tagged human DNA polymerase lambda using poly(dA)/oligo(dT)18 (A/T = 2/1) and dTTP as the DNA template-primer and nucleotide substrate at 10 uM after 60 mins; procedure, shortened: as §1
T1 sequence (whole entry): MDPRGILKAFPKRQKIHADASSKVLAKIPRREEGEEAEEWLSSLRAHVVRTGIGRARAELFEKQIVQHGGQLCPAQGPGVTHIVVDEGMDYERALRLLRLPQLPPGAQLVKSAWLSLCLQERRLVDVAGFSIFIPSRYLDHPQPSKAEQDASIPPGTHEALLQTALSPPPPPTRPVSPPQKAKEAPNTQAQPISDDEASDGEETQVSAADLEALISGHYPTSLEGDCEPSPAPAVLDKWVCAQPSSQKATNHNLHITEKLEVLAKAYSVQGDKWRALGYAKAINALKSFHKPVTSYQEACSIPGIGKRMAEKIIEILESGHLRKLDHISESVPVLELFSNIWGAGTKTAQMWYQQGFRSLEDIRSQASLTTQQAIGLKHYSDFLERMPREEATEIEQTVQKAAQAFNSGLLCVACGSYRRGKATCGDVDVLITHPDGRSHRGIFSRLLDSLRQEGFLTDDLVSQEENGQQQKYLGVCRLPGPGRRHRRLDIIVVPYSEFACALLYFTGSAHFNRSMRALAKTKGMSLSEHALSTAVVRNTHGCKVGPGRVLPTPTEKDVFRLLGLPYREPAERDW

Deoxyribonuclease-1 = Deoxyribonuclease-1 (Bos taurus, UniProt P00639); experiment: Inhibition of bovine deoxyribonuclease I by agarose gel electrophoresis
[5] = target: T2, DNA polymerase kappa (Homo sapiens) (UniProt Q9UBT6); experiment: Inhibition of C-terminal His6-tagged human DNA polymerase kappa (amino acids 1 to 560) using poly(dA)/oligo(dT)18 (A/T = 2/1) and dTTP as the DNA template-primer and nucleotide substrate at 10 uM after 60 mins
T2 sequence (whole entry): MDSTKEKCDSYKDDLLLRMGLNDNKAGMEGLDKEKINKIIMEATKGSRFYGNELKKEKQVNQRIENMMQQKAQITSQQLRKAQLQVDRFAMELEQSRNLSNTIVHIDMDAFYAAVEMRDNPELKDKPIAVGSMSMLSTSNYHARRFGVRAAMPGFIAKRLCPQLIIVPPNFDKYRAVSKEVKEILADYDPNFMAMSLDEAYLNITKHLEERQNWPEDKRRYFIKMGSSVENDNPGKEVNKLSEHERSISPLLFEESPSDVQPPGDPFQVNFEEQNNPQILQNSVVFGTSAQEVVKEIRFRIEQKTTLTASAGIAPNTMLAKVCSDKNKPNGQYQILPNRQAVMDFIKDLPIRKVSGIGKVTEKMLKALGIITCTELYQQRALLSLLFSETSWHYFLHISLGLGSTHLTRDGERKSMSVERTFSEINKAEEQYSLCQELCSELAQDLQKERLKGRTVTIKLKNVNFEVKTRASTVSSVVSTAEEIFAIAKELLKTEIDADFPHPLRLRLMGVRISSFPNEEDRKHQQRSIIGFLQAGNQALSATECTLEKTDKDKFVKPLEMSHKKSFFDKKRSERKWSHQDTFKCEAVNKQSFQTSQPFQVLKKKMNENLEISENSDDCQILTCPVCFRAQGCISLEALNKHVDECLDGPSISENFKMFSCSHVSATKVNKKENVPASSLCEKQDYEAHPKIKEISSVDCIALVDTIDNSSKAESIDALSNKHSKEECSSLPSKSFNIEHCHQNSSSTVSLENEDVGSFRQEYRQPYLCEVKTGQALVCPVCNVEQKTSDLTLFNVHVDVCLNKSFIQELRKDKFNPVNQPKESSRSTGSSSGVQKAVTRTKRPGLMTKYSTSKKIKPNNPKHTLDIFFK

Bos taurus = species: Bos taurus; experiment: Inhibition of calf DNA polymerase alpha using bovine deoxyribonuclease 1-treated DNA and dNTP as the DNA template-primer and nucleotide substrate at 10 uM after 60 mins
Homo sapiens = species: Homo sapiens; experiment: Inhibition of histidine-tagged human DNA polymerase gamma using bovine deoxyribonuclease 1-treated DNA and dNTP as the DNA template-primer and nucleotide substrate at 10 uM after 60 mins
[6] = target: T2, DNA polymerase kappa (Homo sapiens); experiment: Inhibition of C-terminal His6-tagged human DNA polymerase kappa (amino acids 1 to 560) using bovine deoxyribonuclease 1-treated DNA and dNTP as the DNA template-primer and nucleotide substrate at 10 uM after 60 mins
[7] = Inhibition of histidine-tagged human DNA polymerase gamma using poly(dA)/oligo(dT)18 (A/T = 2/1) and dTTP as the DNA template-primer and nucleotide substrate after 60 mins; procedure, shortened: as §1
[8] = Inhibition of calf DNA polymerase alpha using poly(dA)/oligo(dT)18 (A/T = 2/1) and dTTP as the DNA template-primer and nucleotide substrate after 60 mins; design: species or system Bos taurus; procedure, shortened: as §1
RAW264.7 [9] = experiment: Antiinflammatory activity in mouse RAW264.7 cells assessed as inhibition of LPS-induced TNFalpha secretion at 5 uM treated 30 mins before LPS challenge measured after 24 hrs by ELISA; format: functional, cell-based
Procedure, shortened: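 RAW264.7 cells in MEM with 4.5 g/L glucose, 10% FCS, 5 mM L-glutamine, at 37 °C in 5% CO2. Seeded at 5 × 10⁴ cells/well and grown 24 h. Compound (final 1 and 5 µM) given 30 min before 100 ng/mL LPS. After 24 h, TNF-α in the medium measured by ELISA, relative to the no-compound value (100%). Mean ± SE, n = 4.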

Sequence of Deoxyribonuclease-1 (P00639 whole entry, the tested form may be a part): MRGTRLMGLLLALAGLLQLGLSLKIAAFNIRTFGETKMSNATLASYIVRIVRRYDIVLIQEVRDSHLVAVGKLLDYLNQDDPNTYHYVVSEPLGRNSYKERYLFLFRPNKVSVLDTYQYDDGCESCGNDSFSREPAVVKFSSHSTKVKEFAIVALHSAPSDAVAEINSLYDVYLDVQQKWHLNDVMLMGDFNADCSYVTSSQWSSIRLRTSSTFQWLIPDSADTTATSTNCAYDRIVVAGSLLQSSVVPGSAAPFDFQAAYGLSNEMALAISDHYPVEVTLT

SMILES | IC50 [1] | Activity (HCT-116) | Activity (RAW264.7 [2]) | CC50 [3] | inhibition [4] | IC50 (Deoxyribonuclease-1) | inhibition [5] | inhibition (Bos taurus) | inhibition (Homo sapiens) | inhibition [6] | IC50 [7] | IC50 [8] | Activity (RAW264.7 [9])
CCCCCCCC/C=C\CCCCCCCC(=O)Oc1cccc2c1C(=O)C=CC2=O | > 100 µM | Active | Non-toxic | > 10 µM | Active | > 100 µM | Active | Active | Active | Active | 0.72 µM | 0.68 µM | –
CCCCCCCCCCCC(=O)Oc1cccc2c1C(=O)C=CC2=O | > 100 µM | – | Non-toxic | > 10 µM | Active | > 100 µM | Active | Active | Active | Active | 6.5 µM | 6.3 µM | Active
